One experiment has as its target T1, COX-2 (Homo sapiens, UniProt P35354).
T1 sequence (P35354 18-604): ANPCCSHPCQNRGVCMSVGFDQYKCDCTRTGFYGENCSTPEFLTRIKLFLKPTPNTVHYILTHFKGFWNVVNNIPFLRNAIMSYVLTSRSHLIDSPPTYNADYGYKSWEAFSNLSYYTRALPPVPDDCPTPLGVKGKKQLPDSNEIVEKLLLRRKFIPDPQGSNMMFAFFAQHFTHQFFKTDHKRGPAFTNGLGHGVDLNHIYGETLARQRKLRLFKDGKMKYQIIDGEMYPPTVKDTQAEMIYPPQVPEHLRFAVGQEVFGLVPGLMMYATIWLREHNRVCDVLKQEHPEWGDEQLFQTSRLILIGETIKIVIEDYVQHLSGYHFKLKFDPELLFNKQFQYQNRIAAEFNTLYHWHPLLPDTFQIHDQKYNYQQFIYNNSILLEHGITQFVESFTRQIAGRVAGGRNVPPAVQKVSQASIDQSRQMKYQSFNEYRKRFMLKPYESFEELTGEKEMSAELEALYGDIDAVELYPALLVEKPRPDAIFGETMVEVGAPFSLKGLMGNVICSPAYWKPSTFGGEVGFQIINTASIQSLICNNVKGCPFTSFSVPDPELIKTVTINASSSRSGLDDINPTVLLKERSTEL
In words: biochemical.

The subject of the next experiment is HepG2 cells. In words: MTT cytotoxic activity assay against HepG2 cells. It is filed as cell-based. The following applies: Homo sapiens, HepG2, 48 h, read-out: IC50 inhibitory effect on HepG2 cells. In a few lines:
(§1)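 Cells seeded at 5 × 10^3 per well and grown 24 h, then exposed to a range of test compound concentrations for 48 h. Vehicle control was 0.1% DMSO and the positive control was adriamycin (10 μM). MTT was added from a 5 mg mL−1 stock for 4 h, and formazan was dissolved in DMSO. Viability was read at 490 nm, in three replicates per treatment.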

In the next experiment the test system is Caco-2 cells. Put plainly: MTT cytotoxic activity assay against Caco-2 cells. Format: cell-based. The settings on record: Homo sapiens, Caco-2, 48 h, read-out: IC50 inhibitory effect on Caco-2 cells. In short, it runs like this: as §1

By IC50 is commonly meant the concentration at which inhibition is half-maximal.

At COX-2, `N[C@H]1CCC=C[C@H]1C(=O)O` [Compound 14, (1R,6S)-6-aminocyclohex-2-ene-1-carboxylic acid] returned a 50% inhibitory concentration (IC50) of 19.3 ± 3.58 µM.

`CC[C@H](CC[C@@H](C)[C@H]1CC[C@H]2[C@@H]3CC(=O)C4=CC(=O)CC[C@]4(C)[C@H]3CC[C@]12C)C(C)C` [Compound 3, stigmast-4-en-3,6-dione] gave an IC50 against COX-2 of 67.9 ± 6.21 µM.

Regarding `c1cncc([C@@H]2CCCCN2)c1` [Compound 15, anabasine], inhibition against COX-2 was half-maximal at 150 ± 11 µM (IC50).

With `OCc1ccccc1O[C@@H]1O[C@H](CO)[C@@H](O)[C@H](O)[C@H]1O` [Compound 25, salicin], the midpoint of inhibition against COX-2, the IC50, lay at 162 ± 10 µM.

Turning to `COc1cc(O)c(C(C)=O)c(OC)c1` [Compound 5, xanthoxylin], the IC50 in the experiment on HepG2 cells turned out to be 8.21 ± 1.12 µM; at COX-2, 123 ± 10.5 µM.

Regarding `CCCCCCCCC/C=C\CCCCCCCCC(=O)O` [Compound 1, cis-10-eicosaenoic acid], the IC50 amounted to 25 ± 1.08 µM in the experiment with HepG2 cells and 10.8 ± 0.3 µM against COX-2.

Consider `O=c1cc[nH]c(=O)[nH]1` [Compound 21, uracil], for which the IC50 with HepG2 cells was found to be 78.5 ± 4.41 µM; with Caco-2 cells, 86 ± 2.96 µM; on COX-2, 146 ± 11 µM.

`O=C1N[C@@H](O)C(O)=C1O` [Compound 23, (S)-3,4,5-trihydroxy-1H-pyrrol-2 (5H)-one] displayed an IC50 at COX-2 of 149 ± 10 µM.

For `Oc1ccccc1CN1CCCC[C@H]1c1cccnc1` [Compound 16, (2S)-N-hydroxybenzylanabasine], the IC50 against COX-2 was found to be 24.2 ± 1.2 µM.

For the origin of these results see article PMC9891086 (RSC Advances, 2023).
